ChEMBL document CHEMBL1143606, “3-Aminopyrazole inhibitors of CDK2/cyclin A as antitumor agents. 2. Lead optimization” (J Med Chem, 2005)
Values after ≈ are worked out from the molar mass of the structure shown. Values joined by “and” are separate entries in the source; they are usually repeats but may differ in a detail not shown here. Identical values can stand only once.

Assays:
[1] = rat, plasma
physchem [2] = conditions: aqueous buffer, pH 7
[3] = biological target: Cyclin-dependent kinase 2/cyclin A (Homo sapiens, UniProt P24941); assay: Inhibition of cyclin dependent kinase 2-cyclin A; format: protein-complex assay
A2780 [4] = assay: Inhibitory concentration towards human ovarian carcinoma cell line A2780; format: functional, cell-based
A2780 [5] = assay: Percent inhibition tumor growth of Human ovarian cancer cell A2780 in mice when administered 7.5 mg/kg twice a day for 20 days; format: functional; conditions: Mus musculus, A2780, 480 h
How it was run: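 A2780 tumor kept by sc passage of 20-30 mg brei in athymic mice. Fragments implanted sc in left flank of nude mice, 10 mice/group. Dosing began at measurable tumors (mean 0.13 g, day 8). Dosed orally in 50% PEG 400/glucosate. Body weight followed. Data from a single experiment.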

[6] = biological target: T1, Cyclin-dependent kinase 1/cyclin B (Homo sapiens, UniProt P06493); assay: Inhibition of cyclin dependent kinase 1-cyclin B (n=6); format: protein-complex assay
How it was run: (§1)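 IC50 from at least two independent experiments; value is the mean of IC50s obtained by nonlinear least-squares regression fitting. Coefficient of variation of the mean 10% to 24%. GSK-3β belonged to a panel of 30 serine-threonine and tyrosine kinases.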

[7] = biological target: T2, Cyclin-dependent kinase 4/cyclin D1 (Homo sapiens, UniProt P11802); assay: Inhibition of cyclin-dependent kinase 4-cyclin D1 (n=4); format: protein-complex assay
T2 sequence (P11802 whole entry): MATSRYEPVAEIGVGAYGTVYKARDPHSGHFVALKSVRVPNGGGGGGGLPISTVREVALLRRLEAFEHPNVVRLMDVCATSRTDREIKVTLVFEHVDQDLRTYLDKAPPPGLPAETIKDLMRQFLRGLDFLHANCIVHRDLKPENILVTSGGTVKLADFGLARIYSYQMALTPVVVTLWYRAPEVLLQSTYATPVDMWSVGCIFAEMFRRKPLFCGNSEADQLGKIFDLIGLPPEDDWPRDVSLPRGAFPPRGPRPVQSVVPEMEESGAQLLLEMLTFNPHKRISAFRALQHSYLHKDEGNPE
T2 sequence (P24385 whole entry, further chain): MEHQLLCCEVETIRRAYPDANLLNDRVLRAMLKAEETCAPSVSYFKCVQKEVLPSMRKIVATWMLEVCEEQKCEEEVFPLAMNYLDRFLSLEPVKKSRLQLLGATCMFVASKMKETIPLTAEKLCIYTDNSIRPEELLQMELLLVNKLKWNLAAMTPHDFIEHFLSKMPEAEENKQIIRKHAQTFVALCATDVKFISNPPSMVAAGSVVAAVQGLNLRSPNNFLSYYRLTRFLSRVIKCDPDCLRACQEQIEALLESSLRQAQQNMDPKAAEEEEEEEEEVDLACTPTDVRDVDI
How it was run: as §1

HT-29 [8] = assay: Percent of BrdU incorporation in HT-29 cells at 3 uM concentration of compound; format: functional
A2780 [9] = assay: Inhibitory concentration towards Human ovarian carcinoma cell line A2780; format: functional, cell-based
HT-29 [10] = assay: Percent of BrdU incorporation in HT-29 cells at 1 uM concentration of compound; format: functional
[11] = biological target: T3, Cyclin-dependent kinase 2/cyclin E (Homo sapiens, UniProt P24941); assay: Inhibition of cyclin dependent kinase 2-cyclin E (n=6); format: protein-complex assay
How it was run: as §1

[12] = Inhibition of glycogen synthase kinase-3 beta (n=13)
How it was run: as §1

HT-29 [13] = assay: Inhibitory concentration towards human colon cancer HT-29 cell line; format: functional, cell-based
HCT-116 = assay: Inhibitory concentration towards HCT 116 human colon cancer cell line; format: functional, cell-based
physchem [14] = conditions: aqueous buffer
HT-29 [15] = assay: Percent of BrdU incorporation in Brdu positive HT-29 cells at 1 uM concentration of compound; format: functional, Homo sapiens
HT-29 [16] = assay: Percent of BrdU incorporation in Brdu positive HT-29 cells at 3 uM concentration of compound; format: functional, Homo sapiens
[17] = mouse, in vivo
[18] = mouse, in vivo; remark: listed apart in the source
[19] = Inhibition of glycogen synthase kinase-3 beta (n=6)
How it was run: as §1

[20] = biological target: T2, Cyclin-dependent kinase 4/cyclin D1; assay: Inhibition of cyclin-dependent kinase 4-cyclin D1 (n=2); format: protein-complex assay
How it was run: as §1

[21] = biological target: T3, Cyclin-dependent kinase 2/cyclin E; assay: Inhibition of cyclin dependent kinase 2-cyclin E (n=4); format: protein-complex assay
How it was run: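 Kinase inhibition assay run by a previously reported method. IC50 is the mean of values from nonlinear least-squares regression fits, with at least two independent experiments per compound. Coefficient of variation of the mean was 10% to 24%.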

[22] = biological target: Cyclin-dependent kinase 5/CDK5 activator 1 (Homo sapiens, UniProt Q00535); assay: Inhibition of cyclin-dependent kinase 5 p25 alpha (n=4); format: protein-complex assay
Cyclin-dependent kinase 5/CDK5 activator 1, sequence (Q00535 whole entry): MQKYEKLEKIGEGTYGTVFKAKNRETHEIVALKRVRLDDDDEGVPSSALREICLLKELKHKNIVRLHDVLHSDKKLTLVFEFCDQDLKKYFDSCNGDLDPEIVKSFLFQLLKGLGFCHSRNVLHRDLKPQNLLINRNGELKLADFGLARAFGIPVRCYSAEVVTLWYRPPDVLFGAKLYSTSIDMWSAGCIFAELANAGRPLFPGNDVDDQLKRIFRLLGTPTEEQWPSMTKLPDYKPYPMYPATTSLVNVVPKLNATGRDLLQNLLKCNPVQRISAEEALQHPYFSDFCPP
Cyclin-dependent kinase 5/CDK5 activator 1, sequence (Q15078 whole entry, further chain): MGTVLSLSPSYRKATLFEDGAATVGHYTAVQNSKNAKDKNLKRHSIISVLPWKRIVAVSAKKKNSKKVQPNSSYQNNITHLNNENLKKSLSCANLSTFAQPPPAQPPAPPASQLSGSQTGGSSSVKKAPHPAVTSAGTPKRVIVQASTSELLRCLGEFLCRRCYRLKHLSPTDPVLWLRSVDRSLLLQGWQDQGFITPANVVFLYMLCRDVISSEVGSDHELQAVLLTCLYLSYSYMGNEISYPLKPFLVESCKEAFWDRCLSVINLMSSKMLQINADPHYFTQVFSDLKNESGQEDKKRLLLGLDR
How it was run: as §1

[23] = Half-life of compound in plasma of CD-1 mice upon o.s. dose; format: ADME, cell-free; conditions: CD-1, mouse, po
How it was run: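 Mice dosed orally at 10 mg/kg in PEG 400/glucosate vehicle (preliminary PK, with iv and oral legs); plasma terminal half-life determined.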

[24] = mouse, in vivo, iv
[25] = biological target: T1, Cyclin-dependent kinase 1/cyclin B; assay: Inhibition of cyclin dependent kinase 1-cyclin B (n=4); format: protein-complex assay
How it was run: as §1

SMILES | Binding [1] | solubility (physchem [2]) | IC50 [3] | IC50 (A2780 [4]) | further results
O=C(Cc1ccc2ccccc2c1)Nc1cc(C2CC2)n[nH]1 | 99% | 22 µM (≈ 6.41 µg/mL) |  |  | 
COC(C(=O)Nc1cc(C2CC2)[nH]n1)c1ccccc1 (configuration not stated) |  |  | 5000 nM |  | 
CO[C@H](C(=O)Nc1cc(C2CC2)n[nH]1)c1ccccc1 |  |  | 2000 nM |  | 
O=C(Nc1cc(C2CC2)n[nH]1)C(=O)c1ccccc1 |  |  | 2600 nM |  | 
CC(C(=O)Nc1cc(C2CC2)[nH]n1)c1ccc(N2CCCC2)cc1 (configuration not stated) | 96% | 3 µM (≈ 0.973 µg/mL) |  | 0.37 µM | 
C[C@H](C(=O)Nc1cc(C2CC2)[nH]n1)c1ccc(N2Cc3ccccc3C2=O)cc1 |  | 5 µM (≈ 1.93 µg/mL) | 2 nM | 1.02 µM | 
O=C(Nc1cc(C2CC2)[nH]n1)C(F)c1ccccc1 (configuration not stated) |  |  | 99 nM |  | 
CC(C(=O)Nc1cc(C2CC2)[nH]n1)c1ccc(N2CCN(Cc3ccccc3)C2=O)cc1 (configuration not stated) |  |  | 1450 nM |  | 
C[C@@H](C(=O)Nc1cc(C2CC2)[nH]n1)c1ccc(N2Cc3ccccc3C2=O)cc1 |  | 51 µM (≈ 19.7 µg/mL) | 170 nM |  | 
CC(C(=O)Nc1cc(C2CC2)[nH]n1)c1ccc(N2C(=O)CCC2c2ccccc2)cc1 (configuration not stated) | 97% | 50 µM (≈ 20.7 µg/mL) | 200 nM | 15.3 µM | 
O=C(Nc1cc(C2CC2)[nH]n1)C(c1ccccc1)c1ccccc1 |  |  | > 10000 nM |  | 
CC(C(=O)Nc1cc(C2CC2)[nH]n1)c1ccc(-n2cc[nH]c2=O)cc1 (configuration not stated) | 74% | 233 µM (≈ 78.6 µg/mL) | 11 nM | 6.98 µM | 
N[C@H](C(=O)Nc1cc(C2CC2)[nH]n1)c1ccccc1 |  |  | 960 nM |  | 
CC(C(=O)Nc1cc(C2CC2)[nH]n1)c1ccccc1 (configuration not stated) |  |  | 169 nM |  | 
C[C@@H](C(=O)Nc1cc(C2CC2)[nH]n1)c1ccccc1 |  |  | 6000 nM |  | 
CC(C(=O)Nc1cc(C2CC2)[nH]n1)c1ccc(N2Cc3ccccc3C2=O)cc1 (configuration not stated) |  | 12 µM (≈ 4.64 µg/mL) | 13 nM | 4.75 µM | 
C[C@H](C(=O)Nc1cc(C2CC2)[nH]n1)c1ccccc1 |  |  | 84 nM |  | 
CO[C@@H](C(=O)Nc1cc(C2CC2)n[nH]1)c1ccccc1 |  |  | > 10000 nM |  | 
CC(C(=O)Nc1cc(C2CC2)[nH]n1)c1ccc(N2CCCS2(=O)=O)cc1 (configuration not stated) | 78% | 135 µM (≈ 50.6 µg/mL) |  | 5.24 µM | 
CC(C(=O)Nc1cc(C2CC2)[nH]n1)c1ccc(-n2cn[nH]c2=O)cc1 (configuration not stated) | 58% | 109 µM (≈ 36.9 µg/mL) | 73 nM | 8.39 µM | 

Now from value to compound, other results behind:

Binding [1] | solubility (physchem [2]) | IC50 [3] | IC50 (A2780 [4]) | SMILES | further results
74% | 220 µM (≈ 74.7 µg/mL) | 455 nM | 13.2 µM | C[C@@H](C(=O)Nc1cc(C2CC2)[nH]n1)c1ccc(N2CCNC2=O)cc1 | 
 |  | 37 nM | 0.8 µM | C[C@H](C(=O)Nc1cc(C2CC2)[nH]n1)c1ccc(N2CCCC2=O)cc1 | inhibition in vivo at 7.5 mg/kg (A2780 [5]): 73%; IC50 [6]: 208 nM; IC50 [7]: > 10 µM; Brdu positive (HT-29 [8]): 4%; IC50 (A2780 [9]): 744 nM; Brdu positive (HT-29 [10]): 25%; IC50 [11]: 55 nM; IC50 [12]: 732 nM; IC50 (HT-29 [13]): 639 nM; IC50 (HCT-116): 1350 nM
73% and 74% | 232 µM (≈ 79 µg/mL) | 20 nM | 0.79 µM | C[C@H](C(=O)Nc1cc(C2CC2)[nH]n1)c1ccc(N2CCOC2=O)cc1 | solubility (physchem [14]): 225 µM (≈ 76.6 µg/mL); Activity (HT-29 [15]): 65%; Activity (HT-29 [16]): 0.7%; Vss [17]: 573 mL/kg; Clearance [18]: 4.7 mL/min/kg; IC50 [19]: 406 nM; IC50 [20]: > 10 µM; IC50 (A2780 [9]): 716 nM; IC50 [21]: 37 nM; IC50 [22]: 57 nM; half-life [23]: 3.1 h; IC50 (HT-29 [13]): 751 nM; T1/2 [24]: 2.8 min; IC50 (HCT-116): 1130 nM; IC50 [25]: 243 nM
 |  | 240 nM | > 10 µM | CC(C(=O)Nc1cc(C2CC2)[nH]n1)c1ccc(N2CCCCC2=O)cc1 (configuration not stated) | 
 |  | 17 nM | 1.4 µM | C[C@H](C(=O)Nc1cc(C2CC2)[nH]n1)c1ccc(N2CCN(C)C2=O)cc1 | 
72% | 220 µM (≈ 74.9 µg/mL) | 2500 nM |  | C[C@@H](C(=O)Nc1cc(C2CC2)[nH]n1)c1ccc(N2CCOC2=O)cc1 | 
73% | 222 µM (≈ 75.6 µg/mL) | 25 nM | 1.04 µM | CC(C(=O)Nc1cc(C2CC2)[nH]n1)c1ccc(N2CCOC2=O)cc1 (configuration not stated) | 
 |  | 2500 nM | 12.2 µM | C[C@@H](C(=O)Nc1cc(C2CC2)[nH]n1)c1ccc(N2CCCC2=O)cc1 | 
57% | 120 µM (≈ 45.8 µg/mL) | 20 nM | 5.71 µM | CC(C(=O)Nc1cc(C2CC2)[nH]n1)c1ccc(N2CCC(C(N)=O)C2=O)cc1 (configuration not stated) | 
74% | > 225 µM | 2 nM | 1.27 µM | C[C@H](C(=O)Nc1cc(C2CC2)[nH]n1)c1ccc(N2CCNC2=O)cc1 | 
74% | 224 µM (≈ 76 µg/mL) | 12 nM | 2.25 µM | CC(C(=O)Nc1cc(C2CC2)[nH]n1)c1ccc(N2CCNC2=O)cc1 (configuration not stated) | 
67% | 201 µM (≈ 71 µg/mL) | 17 nM | 4.54 µM | CC(C(=O)Nc1cc(C2CC2)[nH]n1)c1ccc(N2CC(=O)NC2=O)cc1 (configuration not stated) | 
67% | 222 µM (≈ 78.2 µg/mL) | 150 nM | 6.4 µM | CC(C(=O)Nc1cc(C2CC2)[nH]n1)c1ccc(N2C(=O)CCC2C)cc1 (configuration not stated) | 
 |  | 169 nM | 0.63 µM | CC(C(=O)Nc1cc(C2CC2)[nH]n1)c1ccc(N2CCCC2=O)cc1 (configuration not stated) | 
 |  | 29 nM | 1.68 µM | CC(C(=O)Nc1cc(C2CC2)[nH]n1)c1ccc(N2CCN(C)C2=O)cc1 (configuration not stated) | 
98% | 24 µM (≈ 7.79 µg/mL) |  | 0.22 µM | C[C@H](C(=O)Nc1cc(C2CC2)[nH]n1)c1ccc(N2CCCC2)cc1 | 
 |  | 8500 nM |  | C[C@@H](C(=O)Nc1cc(C2CC2)[nH]n1)c1ccc(N2CCN(C)C2=O)cc1 | 
 |  | 124 nM | > 10 µM | CC(C(=O)Nc1cc(C2CC2)[nH]n1)c1ccc(N2C(=O)CNC2=O)cc1 (configuration not stated) | 
